The record followed here is ChEMBL document CHEMBL1122301, “Bioisosteric design of conformationally restricted pyridyltriazole histamine H2-receptor antagonists” (J Med Chem, 1983).

Series [1] deals with Histamine H1 receptor (Cavia porcellus) (UniProt P31389). Kind of series: Relative antagonistic activity against Histamine H1 receptor.
Series [2] has as its system Canis familiaris. Put plainly: Acid antisecretory activity against pentagastrin-stimulated Heidenhain pouch dogs at a dose of 23 mg/kg after intravenous administration. It is filed as functional, Canis lupus familiaris. The gist of the method:
(§1)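 Pentagastrin was infused iv into a leg vein of fasted, conscious Heidenhain pouch dogs to give near-maximal acid output. Juice was collected every 30 min, ten collections in all, and acid was titrated (1.0 mL to pH 7.4, 0.1 N NaOH). The single iv dose was given at 90 min. Percent inhibition was the lowest post-dose acid output compared with the mean output just before dosing.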

The target in series [3] is Histamine H2 receptor (Cavia porcellus) (UniProt P47747). Put plainly: Antagonistic activity against histamine H2 receptor from guinea pig atrium. To be noted: Cardiac atrium. It is filed as functional, tissue-based.
Series [4] relates to Canis familiaris. Put plainly: Acid antisecretory activity against pentagastrin-stimulated Heidenhain pouch dogs at a dose of 10 mg/kg after intravenous administration. Format: functional, Canis lupus familiaris. A digest of the protocol:
as §1

For series [5], the target named is Histamine H2 receptor (Cavia porcellus) (UniProt P47747). Kind of series: Antagonistic activity against histamine H2 receptor from guinea pig atrium; activity KB (Dissociation Constant) is negative. The settings on record: Cardiac atrium. Format: functional, tissue-based.
Series [6] concerns Canis familiaris. Put plainly: Acid antisecretory activity against pentagastrin-stimulated Heidenhain pouch dogs at a dose of 25 mg/kg after intravenous administration. Format: functional, Canis lupus familiaris. The gist of the method:
as §1

The subject of series [7] is Canis familiaris. Kind of series: Acid antisecretory activity against pentagastrin-stimulated Heidenhain pouch dogs at a dose of 5 mg/kg after intravenous administration. Format: functional, Canis lupus familiaris. The gist of the method:
as §1

Series [8] can be described thus: Log distribution coefficient between 1-octanol and aqueous buffer at pH of 7.4. Format: physicochemical. To be noted: 1-octanol/aqueous buffer, pH 7.4.
Series [9] has as its system Canis familiaris. Kind of series: Acid antisecretory activity against pentagastrin-stimulated Heidenhain pouch dogs after intravenous administration. It is filed as functional. To be noted: Canis lupus familiaris, read-out: ID50 (the source's name). A digest of the protocol:
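Fasted, unanesthetized Heidenhain pouch dogs received a continuous pentagastrin infusion into a superficial leg vein at a near-maximal acid-stimulating dose. Gastric juice was collected at 30-min intervals, ten collections per dog. Acid was titrated on 1.0 mL to pH 7.4 with 0.1 N NaOH. Compound or vehicle was given iv at 90 min. ID50 came from linear regression of log dose on percent inhibition in n dogs.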

Series [10] can be described thus: Log distribution coefficient between 1-octanol and aqueous buffer at pH of 9.2. It is filed as physicochemical. The settings on record: 1-octanol/aqueous buffer, pH 9.2.
The target of series [11] is Histamine H1 receptor (Cavia porcellus) (UniProt P31389). Kind of series: Relative antagonistic activity against Histamine H1 receptor, NA is Inactive.
A short description of series [12]: Log distribution coefficient between 1-octanol and aqueous buffer at specified pH of 9.2. The settings on record: 1-octanol/aqueous buffer, pH 9.2.
Series [13] can be described thus: pKa ([…] constant) value at a physiological pH of 7.4. To be noted: pH 7.4. Format: physicochemical. A digest of the protocol: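 Ionisation constants taken as the observed pH1/2 from titration at 23 °C. The dihydrochloride salts were titrated in water, and the free bases in 1:1 methanol–water.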

Calls of active or inactive are those of the source. The rule behind the calls is not given here.

Histamine H1 receptor (Cavia porcellus), sequence (P31389 whole entry): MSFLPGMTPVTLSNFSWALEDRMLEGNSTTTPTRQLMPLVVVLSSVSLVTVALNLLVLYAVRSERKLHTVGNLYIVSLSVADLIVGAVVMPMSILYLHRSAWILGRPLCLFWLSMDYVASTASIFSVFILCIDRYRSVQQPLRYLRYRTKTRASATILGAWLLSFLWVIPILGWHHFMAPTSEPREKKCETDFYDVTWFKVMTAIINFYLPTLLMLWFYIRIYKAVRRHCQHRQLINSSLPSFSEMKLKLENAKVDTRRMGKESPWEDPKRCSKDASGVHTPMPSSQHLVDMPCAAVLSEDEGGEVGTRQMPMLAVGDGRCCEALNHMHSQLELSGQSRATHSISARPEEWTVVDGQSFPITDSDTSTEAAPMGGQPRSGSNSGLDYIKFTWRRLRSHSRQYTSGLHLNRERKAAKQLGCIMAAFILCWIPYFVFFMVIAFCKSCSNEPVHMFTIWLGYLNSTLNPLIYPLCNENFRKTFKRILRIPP
Histamine H2 receptor (Cavia porcellus), sequence (P47747 whole entry): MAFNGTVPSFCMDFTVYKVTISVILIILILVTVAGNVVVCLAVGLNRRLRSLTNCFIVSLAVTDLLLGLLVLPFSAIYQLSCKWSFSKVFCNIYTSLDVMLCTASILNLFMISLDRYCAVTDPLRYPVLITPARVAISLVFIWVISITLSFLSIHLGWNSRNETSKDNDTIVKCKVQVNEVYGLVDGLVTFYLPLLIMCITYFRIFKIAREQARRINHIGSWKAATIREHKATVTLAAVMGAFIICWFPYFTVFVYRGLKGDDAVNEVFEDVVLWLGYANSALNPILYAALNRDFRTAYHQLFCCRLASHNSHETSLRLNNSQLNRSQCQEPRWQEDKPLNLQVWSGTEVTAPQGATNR

In the case of `CN(C)CCN(Cc1ccccc1)c1ccccc1`, the Relative activity in [1] worked out at 1.
Turning to `Nc1n[nH]c(-c2ccncc2)n1`, the figures for the Max inhibition in series [2] and in series [4] were 73% and 43%, respectively. Also, the antagonist equilibrium constant (Kb) (commonly the equilibrium dissociation constant of an antagonist, usually derived from a functional assay) in series [3] was determined as 41900 nM.
`c1ccc(CN(CC2=NCCN2)c2ccccc2)cc1` yielded a Relative activity in series [1] greater than 1.
Take `Nc1n[nH]c(Cc2ccncc2)n1`: in series [5], the KB result was “inactive”. Moreover, the Max inhibition is 26% in series [4] and 30% in series [6].
For the compound `Nc1n[nH]c(Cc2cccnc2)n1`, the KB entry in [5] was “inactive”. This compound returned a Max inhibition in [4] of 0%.
Consider `c1ccc(CN(CCc2c[nH]cn2)Cc2ccccc2)cc1`, for which the Relative activity in series [1] amounted to 0.01.
Take `Nc1n[nH]c(-c2cccnc2)n1`: the KB entry in series [5] was “inactive”. The Max inhibition was found to be 22% in series [4] and 11% in [6].
For `Nc1n[nH]c(-c2ccccn2)n1`, the KB entry in series [5] is “inactive”. The Max inhibition in [7] and in series [4] was 0% each time.
For `Nc1cc(-c2n[nH]c(N)n2)ccn1`, the logD – broadly, lipophilicity at a set pH, counting ionised and neutral species – was 0.11 in [8] and -0.06 in series [10]. Besides, the ED50 in series [9] turned out to be 2.35 mg/kg. The Kb in [3] is 2220 nM.
As to `CN(C)CCN(Cc1ccccc1)Cc1ccccc1`, the outcome in [11] was inactive.
With `Nc1n[nH]c(Cc2ccccn2)n1`, in series [5], the KB result was “inactive”. For the same compound, the Max inhibition is on record as 18% in [7] and 0% in [4].
In the case of `CCNc1cc(-c2n[nH]c(N)n2)ccn1`, the logD is 1.13 in [8] and 0.97 in series [10]. In [9], the ED50 was found to be 0.87 mg/kg. Also, the Kb in series [3] was 235 nM.
In series [1], `c1ccc(CN(Cc2c[nH]cn2)c2ccccc2)cc1` registered a Relative activity greater than 0.5.
As to `CN/C(=N\CCSCc1nc[nH]c1C)NC#N` [CIMETIDINE], the ED50 in series [9] is 1.02 mg/kg. The logD amounted to 0.54 in series [12] and 0.4 in series [10]. Further, the pKa (commonly the negative logarithm of the acid dissociation constant) in series [13] came to 7.02.
